# Results pooled from the literature.
# Each line is one published result; the experiments were not run side by side.
# Organism: Mycolicibacterium smegmatis
# Effect on: microbial growth
SMILES,technique,strain,time,MIC
Cc1ccc(Nc2nc(-c3cc(C(=O)Nc4ccccc4)no3)cs2)cc1,,MC2155,,> 64 µg/mL
CC[C@H]1OC(=O)[C@H](C)[C@@H](O[C@H]2C[C@@](C)(OC)[C@@H](O)[C@H](C)O2)[C@H](C)[C@@H](O[C@@H]2O[C@H](C)C[C@H](N(C)C)[C@H]2O)[C@](C)(OC)C[C@@H](C)C(=O)[C@H](C)[C@@H](O)[C@]1(C)O,resazurin,MC^2155,24 h,0.36 µg/mL
NC[C@@H]1O[C@H](O[C@H]2[C@@H](O)[C@H](O[C@@H]3[C@@H](O)[C@H](N)C[C@H](N)[C@H]3O[C@H]3O[C@H](CO)[C@@H](O)[C@H](O)[C@H]3N)O[C@@H]2CO)[C@H](N)[C@@H](O)[C@@H]1O,broth dilution,,72 h,1 µg/mL
NCC[C@H](O)C(=O)N[C@@H]1C[C@H](N)[C@@H](O[C@H]2O[C@H](CN)[C@@H](O)[C@H](O)[C@H]2O)[C@H](O)[C@H]1O[C@H]1O[C@H](CO)[C@@H](O)[C@H](N)[C@H]1O,broth dilution,MC2155,,≤ 0.5 µg/mL
C/C(=N\NC(=N)N)c1ccc(-c2ccc(/C(C)=N/Nc3ccccc3Cl)cc2)cc1.Cl,,MC2155,,213 µg/mL
Cc1ccc(-c2c[nH]c(N)n2)cc1,,ATCC700084 MC^2155,48 h,100 µM
C[C@H]1COc2c(N3CCN(C)CC3)c(F)cc3c(=O)c(C(=O)O)cn1c23,resazurin,MC^2155,24 h,0.14 µg/mL
NC[C@H]1O[C@H](O[C@H]2[C@H](O)[C@@H](O[C@H]3O[C@H](CO)[C@@H](O)[C@H](N)[C@H]3O)[C@H](N)C[C@@H]2N)[C@H](N)C[C@@H]1O,broth dilution,,72 h,1 µg/mL
CO[C@H]1/C=C/O[C@@]2(C)Oc3c(C)c(O)c4c(O)c(c(/C=N/N5CCN(C)CC5)c(O)c4c3C2=O)NC(=O)/C(C)=C\C=C\[C@H](C)[C@H](O)[C@@H](C)[C@@H](O)[C@@H](C)[C@H](OC(C)=O)[C@@H]1C,broth dilution,ATCC700084 MC^2155,,8 µg/mL
CO[C@H]1/C=C/O[C@@]2(C)Oc3c(C)c(O)c4c(O)c(c(/C=N/N5CCN(C)CC5)c(O)c4c3C2=O)NC(=O)/C(C)=C\C=C\[C@H](C)[C@H](O)[C@@H](C)[C@@H](O)[C@@H](C)[C@H](OC(C)=O)[C@@H]1C,resazurin,MC^2155,24 h,0.8 µg/mL
O=C(Nc1ccccc1)c1cc(-c2csc(Nc3ccc(Cl)cc3)n2)on1,,MC2155,,> 64 µg/mL
CCOc1ccc(-c2c[nH]c(N)n2)cc1,,ATCC700084 MC^2155,48 h,200 µM
CCCCCCCCCCC[C@@H](C[C@@H]1OC(=O)[C@H]1CCCCCC)OC(=O)[C@H](CC(C)C)NC=O,resazurin,MC^2155,,48 µg/mL
CCCCCOc1ccc(-c2c[nH]c(N)n2)cc1,,ATCC700084 MC^2155,48 h,150 µM
CC[C@@H](CO)NCCN[C@@H](CC)CO,resazurin,MC^2155,24 h,0.78 µg/mL
CCCCc1ccc(-c2c[nH]c(N)n2)cc1,,ATCC700084 MC^2155,48 h,150 µM
Cc1ccc(Nc2nc(-c3cc(C(=O)Nc4cccc(C)n4)no3)cs2)cc1,,MC2155,,> 64 µg/mL
